Only some compounds are listed: those with a hit (about 1.8% of all), similar ones and a draw of the others.
TDP2 inh: blocks human TDP2 phosphodiesterase activity; recombinant TDP2, T5PNP hydrolysis, p-nitrophenol absorbance 415 nm; inhibition, % at 12.8 µM; 370,000 tested, 0.34% active; AID 720702;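 active = inhibition above the mean of all tested compounds plus 3 SD, set per campaign, cut at about 25% in these data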
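test system = human TDP2 enzyme | input = TDP2 enzyme at 120 nM final | medium = 50 mM Tris-HCl pH 7.5 with Mg2+, KCl, DTT, BSA | also added = T5PNP substrate, 5 mM | times = 2 h at 37 °C | technique = epi absorbance | benchmarks = high control without enzyme, low control DMSO plus TDP2 | replication = each compound tested once, singlicate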
MBD2 inh: MBD2-methylated oligo binding inhibition. Q9UBB5. TR-FRET, MBD2 binding to methylated oligonucleotide. inhibition, % at 4.4 µM. 370,000 tested, 0.31% active; in the data active = inhibition above about 13%
LEDGF integ inh: blocks HIV-1 LEDGF/p75-dependent DNA integration; TR-FRET IN-LEDGF/p75 DNA integration, Eu/Cy5; 370,000 tested, 0.64% active; inhibition, % at 3.7 µM; AID 743269;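 active = inhibition above the screen-wide mean plus 3 SD, cut at about 13% in these data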;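 note: signal is the Cy5 over europium emission ratio at 671 and 618 nm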
core dimer inh: blocks dimerization of HCV core protein; inhibition, % at 5 µM; 300,000 tested, 0.33% active; TR-FRET GST/Flag-core106 dimerization, 1536-well;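 active = inhibition above the mean of all tested compounds plus 3 SD, set per screening campaign, cut at about 45% in these data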
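Assay system: GST-tagged and Flag-tagged HCV core protein residues 1-106 / Times: compound-protein-antibody incubation 4 h at 22.5 °C / Signal: time-resolved FRET, ex 340 nm, em 617 and 671 nm / Evaluation: % inhibition based on acceptor/donor emission ratio / Benchmarks: wells lacking GST-core106 and wells with excess unlabelled core106 / Repeats: singlicate, one well per compound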
UHRF1 MBD2 ctr: UHRF1 methyl-DNA binding inhibition; Q96T88; UHRF1 binding to methylated oligo, TR-FRET; inhibition, % at 4.4 µM; 370,000 tested, 0.75% active; AID 687016; in the data active = inhibition above about 21%;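 note: UHRF1 SRA domain binding a hemimethylated CpG hairpin DNA probe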
Target sequence (Q96T88 whole entry, looked up, the tested form may be a part): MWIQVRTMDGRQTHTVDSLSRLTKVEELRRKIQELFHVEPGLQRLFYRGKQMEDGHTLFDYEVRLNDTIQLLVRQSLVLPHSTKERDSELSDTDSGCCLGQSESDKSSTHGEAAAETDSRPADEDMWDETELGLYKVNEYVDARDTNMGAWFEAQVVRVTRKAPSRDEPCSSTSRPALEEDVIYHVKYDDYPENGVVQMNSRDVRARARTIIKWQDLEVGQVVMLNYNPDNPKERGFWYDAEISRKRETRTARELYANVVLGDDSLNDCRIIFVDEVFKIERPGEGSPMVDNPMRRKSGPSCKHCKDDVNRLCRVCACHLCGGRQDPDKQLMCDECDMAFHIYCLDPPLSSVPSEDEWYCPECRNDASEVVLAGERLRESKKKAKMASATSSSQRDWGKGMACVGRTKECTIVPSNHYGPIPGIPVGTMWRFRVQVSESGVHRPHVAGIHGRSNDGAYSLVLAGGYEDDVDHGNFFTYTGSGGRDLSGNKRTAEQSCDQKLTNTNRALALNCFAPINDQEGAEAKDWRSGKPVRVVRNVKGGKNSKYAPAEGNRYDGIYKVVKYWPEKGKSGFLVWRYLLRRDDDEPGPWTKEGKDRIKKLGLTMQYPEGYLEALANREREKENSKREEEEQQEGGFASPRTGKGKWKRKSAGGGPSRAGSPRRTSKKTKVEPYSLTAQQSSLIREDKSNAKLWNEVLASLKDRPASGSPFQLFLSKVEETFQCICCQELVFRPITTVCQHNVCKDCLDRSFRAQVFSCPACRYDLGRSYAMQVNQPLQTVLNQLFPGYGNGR
IN multimer up: HIV-1 integrase multimerization activation, counter-screen. TR-FRET HIV-1 integrase multimerization, biochemical. shares compounds with LEDGF integ inh. activation, % at 7.7 µM. AID 1053131. 2,000 tested, 17% active; in the data active = activation above about 8.9%
TRFRET interf: optically interferes with TR-FRET readout in LEDGF counter-screen; TR-FRET optical interference counterscreen, HIV-1 IN multimerization; inhibition, % at 7.7 µM; shares compounds with LEDGF integ inh; 2,000 tested, under 10 active;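 active = inhibition above the mean over all tested compounds plus 3 SD, which no compound reached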
LEDGF integ conf: confirmation of HIV-1 LEDGF/p75-dependent integration inhibitors; shares compounds with LEDGF integ inh; inhibition, % at 3.7 µM; TR-FRET LEDGF/p75-dependent HIV-1 integration, biochemical; 2,000 tested, 36% active; AID 1053136; in the data active = inhibition above about 14%
Numbers stand for hits; – = inactive; · = no result shown.

SMILES | TDP2 inh | MBD2 inh | LEDGF integ inh | core dimer inh | UHRF1 MBD2 ctr | IN multimer up | TRFRET interf | LEDGF integ conf
O=C(Cn1cnc([N+](=O)[O-])n1)c1ccccc1 | – | – | – | · | – | · | · | ·
C[C@@H]1O[C@@H](O[C@@H]2[C@@H](O)[C@H](OCCc3ccc(O)c(O)c3)O[C@H](CO)[C@H]2OC(=O)/C=C/c2ccc(O)c(O)c2)[C@H](O)[C@H](O)[C@H]1O | – | – | 87 | · | – | 37 | – | 88
CC(=O)O[C@@H]1C=C[C@@H](C#Cc2ccc(C(C)(C)C)cc2)O[C@@H]1COC(=O)Nc1ccccc1 | – | – | – | · | – | · | · | ·
O=S1(=O)c2ccc(N3CCN(Cc4ccccc4F)CC3)cc2Oc2ccccc2CN1Cc1cn(Cc2ccc(C(F)(F)F)cc2)nn1 | – | – | – | · | – | · | · | ·
Cc1c(NC(=O)c2cccc(NC(=O)Cc3ccc(F)cc3)c2)c(=O)n(-c2ccccc2)n1C | – | – | 18.9 | · | – | – | – | –
Cc1ccccc1N=Cc1cc2c(cc1O)OC(N)=C(C#N)C2c1ccccc1 (configuration not stated) | – | – | 19 | – | – | – | – | 35
COc1ccc(C(=O)OCCN2CCN(C3CN(Cc4cn(Cc5cccc(F)c5)nn4)S(=O)(=O)C3)CC2)cc1OC (configuration not stated) | – | – | – | · | – | · | · | ·
N=C1/C(=C\c2coc3ccccc3c2=O)C(=O)N=C2SC(c3ccncc3)=NN12 | – | – | 25 | – | – | – | – | 62
COc1ccc(C(=O)NCC(=O)Nc2ccc(-c3ccccc3)cc2)cc1 | – | – | 18.0 | – | – | 11.2 | – | –
O=C(O)CCN1C(=O)/C(=C/c2ccc(-c3nc4ccccc4s3)o2)SC1=S | – | – | 16.8 | – | – | – | – | 16.1
NS(=O)(=O)c1ccc(NC(=S)NC(=O)/C=C/c2ccco2)cc1 | – | – | 33.4 | – | – | 12.7 | – | 37.9
CC(=O)c1ccc(NC(=O)CSc2nnc(-c3ccco3)c(-c3ccco3)n2)cc1 | – | – | 34.5 | – | – | 12.2 | – | 45.1
O=C1CCC[C@H]2[C@@H](Cc3ccccc3)[C@@H](O)CC[C@]23CCCN13 | – | – | – | · | – | · | · | ·
O=C(CSc1nc(=O)n2ccccc2n1)N1N=C(c2cccs2)CC1c1ccc(F)cc1 (configuration not stated) | – | – | – | – | – | · | · | ·
CC1(C)CC(=O)C(C(C2=C(O)CC(C)(C)CC2=O)c2ccc([N+](=O)[O-])cc2)C(=O)C1 (configuration not stated) | – | – | 39.6 | – | – | – | – | –
COc1ccc(OC)c(/C=C/c2ccnc3ccccc23)c1 | – | – | 25 | · | – | – | – | –
N=C1S/C(=C\c2ccco2)C(=O)N1c1ccc2c(c1)OCO2 | – | – | 15 | – | – | – | – | 18
CC(CCN1CCC(C(O)(c2ccccc2)c2ccccc2)CC1)Oc1cccc(Cl)c1 (configuration not stated) | – | – | – | · | – | · | · | ·
CCCCc1c(-c2ccccc2OC)ncn1Cc1ccc(C)cc1 | – | – | – | · | – | · | · | ·
Cc1cc(NC(=O)CSc2nc(C3CC3)nc3sc(C)c(C)c23)no1 | – | – | 16.9 | – | – | 15.6 | – | –
CCCN(CCC)C(=S)NC(=O)c1ccc(Cl)cc1Cl | – | – | 16 | – | – | – | – | –
CCOc1ccc(-n2c(SCC(=O)Nc3ccc(OCc4ccccc4)cc3)nnc2-c2ccc(Cl)cc2)cc1 | – | – | – | · | – | · | · | ·
COC1=CC(=O)C(C2CC(=O)c3c(O)cc(O)cc3O2)=CC1=O (configuration not stated) | – | – | 45.7 | · | – | 46.3 | – | 23.8
NC(=S)NN=Cc1nccc2c(N)cccc12 | – | – | 20 | · | – | 15 | – | 17
O=C1C=CC(=O)c2c(O)c(N3CCN(CCO)CC3)c(Cl)c(O)c21 | – | – | 26 | · | – | 91 | – | 78
SMILES | TDP2 inh | MBD2 inh | LEDGF integ inh | core dimer inh | UHRF1 MBD2 ctr | IN multimer up | TRFRET interf | LEDGF integ conf
O=C(Nc1cccc(NC(=O)c2ccc(F)cc2)c1)c1ccc(F)cc1 | – | – | – | – | – | · | · | ·
O=C(N/N=C\c1c(O)ccc2ccccc12)c1ccc(S(=O)(=O)N2CCCCC2)cc1 | – | – | 41 | – | – | – | – | –
Clc1ccccc1-c1ccc(CN2CCN(c3ccccc3)CC2)o1 | – | – | 31 | – | – | – | – | –
Cc1cccc(CC(C)NC(=O)CCc2nnc(-c3ccccc3)o2)n1 (configuration not stated) | – | – | – | – | – | · | · | ·
COc1ccc(OCC(C)CN2CCC(C(O)(c3ccccc3)c3ccccc3)CC2)cc1 (configuration not stated) | – | – | – | · | – | · | · | ·
COC(=O)C1=C(C)N(Cc2ccco2)C(=O)C1 | – | – | 29 | – | – | – | – | 31
COc1cc(OC)c(NC(=O)Cc2cccs2)cc1Cl | – | – | – | – | – | · | · | ·
C[C@@H]1COc2cc(Br)ccc2S(=O)(=O)N1Cc1cn(Cc2ccc(Cl)cc2)nn1 | – | – | – | · | – | · | · | ·
CC1SC(=S)N(c2ccc(N(C)C)cc2)C1=O (configuration not stated) | – | – | 20 | – | – | – | – | –
O=C(NC1C(=O)NNC1c1ccccc1)c1ccccc1 (configuration not stated) | – | – | – | – | – | · | · | ·
Nc1cc(S(=O)(=O)N2CCCCC2)ccc1Oc1ccc(Cl)cc1 | – | – | 40 | – | – | – | – | –
O=C(COC(=O)C1CC2C=CC1C2)NCc1ccc(F)cc1 (configuration not stated) | – | – | – | – | – | · | · | ·
C[C@@H]1OC(C2CCCCC2)N(C)[C@H]2C[C@H]3c4[nH]c5cccc(-c6cccc(F)c6)c5c4CCN3C(=O)[C@@H]12 (some centres not stated) | – | – | – | · | – | · | · | ·
C=CCN1CCc2nc(N)sc2CC1 | – | – | 14 | · | – | – | – | –
O=C(C(=O)N1CCC(CNC(=O)c2sc3ccccc3c2Cl)CC1)c1cccs1 | – | – | – | · | – | · | · | ·
O=C(C1COc2ccccc2O1)N1CCN(c2ccccc2)CC1 (configuration not stated) | – | – | – | – | – | · | · | ·
Cc1ccc(OC2CCN(C(=O)[C@@H](Cc3ccccc3)NC(=O)[C@H]3O[C@@H](n4ccc(=O)[nH]c4=O)[C@H](O)[C@@H]3O)CC2)cc1 | – | – | – | · | – | · | · | ·
COC(=O)[C@@]12C[C@@H](CC(=O)N3CCN(C(=O)c4ccco4)CC3)C(=O)N(Cc3cccc4ccccc34)C1=CCC(C)(C)C2 | – | – | 21 | · | – | – | – | –
Cc1sc2ncnc(SCC(=O)N3CCCCC3)c2c1C | – | – | – | – | – | · | · | ·
COc1ccc(Cl)cc1C(=O)NC(=S)Nc1nc(C)cc(C)n1 | – | – | – | – | – | · | · | ·

High-throughput results: PubChem BioAssay, The Scripps Research Institute Molecular Screening Center
